Experimental data from ChEMBL document CHEMBL5724801, “EUbOPEN Chemogenomics Library - Multiplex” (2024).
Several values for one entry are separate records, joined by “and”; a condition that tells them apart may be missing. Equal entries are not always repeated.

Tested on: Fibroblast
Assay: Multiplex assay against human fibroblast
Type: toxicity, cell-based
Summary of the method: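 Cells stained live at seeding with Hoechst33342, BioTracker Green Microtubule Cytoskeleton Dye, MitoTracker Red and Annexin V Alexa Fluor 680 were imaged on a CQ1 microscope at 37°C and 5% CO2 after compound addition. Their classification by CellPathfinder machine-learning gating ran from Hoechst high-intensity objects versus normal cells, to healthy, pyknosed or fragmented nuclei among normal cells, to mitotic or apoptotic among pyknosed cells. Tubulin, mitochondrial-mass and membrane-permeability phenotypes are per cents of healthy-nucleus cells.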

[1] = 12 h, 1 µM, compound concentration 1 uM
[2] = 12 h, 10 µM, compound concentration 10 uM
[3] = 24 h, 1 µM, compound concentration 1 uM
[4] = 24 h, 10 µM, compound concentration 10 uM
[5] = 48 h, 1 µM, compound concentration 1 uM
[6] = 48 h, 10 µM, compound concentration 10 uM

CC(C)COc1ccc(CNC(=O)N(Cc2ccc(F)cc2)C2CCN(C)CC2)cc1 [PIMAVANSERIN]
Population Apoptotic (%) [1]: 65% and 61%
Population Fragmented Nuclei (%) [1]: 24% and 40%
Population Healthy Nuclei (%) [1]: 62% and 42%
Population Hoechst High Intensity Objects (%) [1]: 0% and 1%
Population Membrane Permeable-Phenotype (%) [1]: 0% and 7%
Population Mitochondria Different-Phenotype (%) [1]: 12% and 4%
Population Mitotic Cells (%) [1]: 34% and 38%
Population Normal (%) [1]: 100% and 98%
Population Pyknosed Nuclei (%) [1]: 12% and 16%
Population Tubulin-Different-Phenotype (%) [1]: 35% and 82%
Total Cell Count [1]: 179 and 160
Population Apoptotic (%) [2]: 56% and 51%
Population Fragmented Nuclei (%) [2]: 18% and 31%
Population Healthy Nuclei (%) [2]: 65% and 42%
Population Hoechst High Intensity Objects (%) [2]: 1% and 4%
Population Membrane Permeable-Phenotype (%) [2]: 0% and 2%
Population Mitochondria Different-Phenotype (%) [2]: 42% and 32%
Population Mitotic Cells (%) [2]: 43% and 48%
Population Normal (%) [2]: 98% and 95%
Population Pyknosed Nuclei (%) [2]: 16% and 26%
Population Tubulin-Different-Phenotype (%) [2]: 93% and 81%
Total Cell Count [2]: 185
Population Apoptotic (%) [3]: 60% and 52%
Population Fragmented Nuclei (%) [3]: 21% and 39%
Population Healthy Nuclei (%) [3]: 65% and 46%
Population Hoechst High Intensity Objects (%) [3]: 2%
Population Membrane Permeable-Phenotype (%) [3]: 1% and 4%
Population Mitochondria Different-Phenotype (%) [3]: 5% and 9%
Population Mitotic Cells (%) [3]: 39% and 47%
Population Normal (%) [3]: 97%
Population Pyknosed Nuclei (%) [3]: 12% and 13%
Population Tubulin-Different-Phenotype (%) [3]: 47% and 76%
Total Cell Count [3]: 186 and 157
Population Apoptotic (%) [4]: 83% and 69%
Population Fragmented Nuclei (%) [4]: 13% and 27%
Population Healthy Nuclei (%) [4]: 67% and 50%
Population Hoechst High Intensity Objects (%) [4]: 4% and 8%
Population Membrane Permeable-Phenotype (%) [4]: 0% and 3%
Population Mitochondria Different-Phenotype (%) [4]: 41% and 38%
Population Mitotic Cells (%) [4]: 16% and 30%
Population Normal (%) [4]: 95% and 91%
Population Pyknosed Nuclei (%) [4]: 18% and 21%
Population Tubulin-Different-Phenotype (%) [4]: 92% and 96%
Total Cell Count [4]: 170 and 167
Population Apoptotic (%) [5]: 88% and 52%
Population Fragmented Nuclei (%) [5]: 27% and 44%
Population Healthy Nuclei (%) [5]: 62% and 44%
Population Hoechst High Intensity Objects (%) [5]: 3% and 5%
Population Membrane Permeable-Phenotype (%) [5]: 1% and 4%
Population Mitochondria Different-Phenotype (%) [5]: 3% and 12%
Population Normal (%) [5]: 96% and 94%
Population Pyknosed Nuclei (%) [5]: 9% and 10%
Population Tubulin-Different-Phenotype (%) [5]: 45% and 64%
Total Cell Count [5]: 204 and 167
Population Apoptotic (%) [6]: 92% and 75%
Population Fragmented Nuclei (%) [6]: 15% and 30%
Population Healthy Nuclei (%) [6]: 67% and 53%
Population Hoechst High Intensity Objects (%) [6]: 12% and 6%
Population Membrane Permeable-Phenotype (%) [6]: 0% and 3%
Population Mitochondria Different-Phenotype (%) [6]: 44% and 41%
Population Normal (%) [6]: 87% and 93%
Population Pyknosed Nuclei (%) [6]: 17% and 16%
Population Tubulin-Different-Phenotype (%) [6]: 91% and 92%
Total Cell Count [6]: 163 and 159

CN(C)Cc1cccc(NC(=C2C(=O)Nc3cc(C(N)=O)ccc32)c2ccccc2)c1
Population Apoptotic (%) [1]: 0% and 16.22%
Population Fragmented Nuclei (%) [1]: 12% and 11.4%
Population Healthy Nuclei (%) [1]: 66.67% and 69.43%
Population Hoechst High Intensity Objects (%) [1]: 0%
Population Membrane Permeable-Phenotype (%) [1]: 4% and 2.99%
Population Mitochondria Different-Phenotype (%) [1]: 10% and 8.21%
Population Mitotic Cells (%) [1]: 100% and 83.78%
Population Normal (%) [1]: 100%
Population Pyknosed Nuclei (%) [1]: 21.33% and 19.17%
Population Tubulin-Different-Phenotype (%) [1]: 20% and 13.43%
Total Cell Count [1]: 150 and 193
Population Apoptotic (%) [2]: 29.55% and 27.03%
Population Healthy Nuclei (%) [2]: 68.3% and 82.06%
Population Hoechst High Intensity Objects (%) [2]: 0%
Population Membrane Permeable-Phenotype (%) [2]: 9.39% and 4.65%
Population Mitochondria Different-Phenotype (%) [2]: 16.57% and 13.49%
Population Mitotic Cells (%) [2]: 70.45% and 72.97%
Population Normal (%) [2]: 100%
Population Pyknosed Nuclei (%) [2]: 16.6% and 14.12%
Population Tubulin-Different-Phenotype (%) [2]: 48.62% and 53.95%
Total Cell Count [2]: 265 and 262
Population Apoptotic (%) [3]: 23.81% and 25%
Population Fragmented Nuclei (%) [3]: 7.65% and 8.11%
Population Healthy Nuclei (%) [3]: 80% and 81.08%
Population Hoechst High Intensity Objects (%) [3]: 0%
Population Membrane Permeable-Phenotype (%) [3]: 4.41% and 2%
Population Mitochondria Different-Phenotype (%) [3]: 5.15% and 6.67%
Population Mitotic Cells (%) [3]: 76.19% and 75%
Population Normal (%) [3]: 100%
Population Pyknosed Nuclei (%) [3]: 12.35% and 10.81%
Population Tubulin-Different-Phenotype (%) [3]: 8.82% and 14.67%
Total Cell Count [3]: 170 and 185
Population Apoptotic (%) [4]: 16.28% and 31.25%
Population Fragmented Nuclei (%) [4]: 12.59% and 7.12%
Population Healthy Nuclei (%) [4]: 71.94% and 80.9%
Population Hoechst High Intensity Objects (%) [4]: 0%
Population Membrane Permeable-Phenotype (%) [4]: 5.5% and 3.24%
Population Mitochondria Different-Phenotype (%) [4]: 9% and 14.35%
Population Mitotic Cells (%) [4]: 83.72% and 68.75%
Population Normal (%) [4]: 100%
Population Pyknosed Nuclei (%) [4]: 15.47% and 11.99%
Population Tubulin-Different-Phenotype (%) [4]: 48.5% and 61.11%
Total Cell Count [4]: 278 and 267
Population Apoptotic (%) [5]: 40% and 44.44%
Population Fragmented Nuclei (%) [5]: 11.24% and 9.23%
Population Healthy Nuclei (%) [5]: 83.15% and 76.92%
Population Hoechst High Intensity Objects (%) [5]: 0%
Population Membrane Permeable-Phenotype (%) [5]: 1.35% and 5.33%
Population Mitotic Cells (%) [5]: 60% and 55.56%
Population Normal (%) [5]: 100%
Population Pyknosed Nuclei (%) [5]: 5.62% and 13.85%
Population Tubulin-Different-Phenotype (%) [5]: 8.11% and 15.33%
Total Cell Count [5]: 178 and 195
Population Apoptotic (%) [6]: 47.37% and 60%
Population Healthy Nuclei (%) [6]: 76.72% and 86.82%
Population Hoechst High Intensity Objects (%) [6]: 0%
Population Membrane Permeable-Phenotype (%) [6]: 5.06% and 5.36%
Population Mitochondria Different-Phenotype (%) [6]: 6.23% and 7.14%
Population Mitotic Cells (%) [6]: 52.63% and 40%
Population Normal (%) [6]: 100%
Population Pyknosed Nuclei (%) [6]: 5.67% and 7.75%
Population Tubulin-Different-Phenotype (%) [6]: 40.86% and 67.41%
Total Cell Count [6]: 335 and 258
